In brackets after ≈: the same amount, converted by molar mass.

Data set [1] deals with Mycobacterium tuberculosis. Put plainly: Antimycobacterial activity against Mycobacterium tuberculosis H37Rv ATCC 27294 after 7 days by broth microdilution assay. It counts as functional. As to conditions: H37Rv ATCC 27294, 168 h. The gist of the method:
(§1)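 Cycle 1 HTS MABA: M. tuberculosis H37Rv ATCC 27294 in 7H12 broth, 384-well, final 1% DMSO. Ten twofold dilutions, typically 100 to 0.195 µg/mL. Amikacin controls at 0.17 and 3.20 µM; the high level serves as background for percent inhibition. 7 days at 37 °C, ~95% humidity. Fluorescence read at 535 nm excitation / 590 nm emission.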

The subject of data set [2] is Mycobacterium tuberculosis. Kind of data set: Antimycobacterial activity against Mycobacterium tuberculosis H37Rv ATCC 27294 after 7 days by microplate Alamar blue assay. It counts as functional, organism-based. The note with it: H37Rv ATCC 27294, 168 h. The gist of the method: as §1
The subject of data set [3] is Mycobacterium tuberculosis. Put plainly: Antimycobacterial activity against Mycobacterium tuberculosis H37Rv ATCC 27294 at 0.31 ug/ml after 7 days by microplate Alamar blue assay relative to control. As to conditions: H37Rv ATCC 27294, 168 h. The format is functional. The gist of the method:
as §1
In general terms: Alamar Blue is a resazurin reagent that responds to reducing activity.

For data set [4], the system named is Mycobacterium tuberculosis. Put plainly: Antimycobacterial activity against Mycobacterium tuberculosis H37Rv ATCC 27294 at 0.63 ug/ml after 7 days by microplate Alamar blue assay relative to control. It counts as functional. The note with it: H37Rv ATCC 27294, 168 h. Summed up: as §1
Data set [5] relates to Mycobacterium tuberculosis. Kind of data set: Antimycobacterial activity against Mycobacterium tuberculosis H37Rv ATCC 27294 at 1.25 to 5 ug/ml after 7 days by microplate Alamar blue assay relative to control. The format is functional. The gist of the method:
as §1

The nature of data set [6]: Cytotoxicity against mouse J774A1 cells assessed as cell viability at 1 ug/ml after 7 days by MTT assay relative to control. It counts as cell-based, J774.A1. As to conditions: read-out: Activity. The gist of the method: (§2)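 Uninfected murine J774 macrophages grown in RPMI 1640 with L-glutamine and FBS at 37 °C, 5% CO2. Cells seeded at 2.0 × 10^5 per well in 10% FBS, then switched to 1% FBS overnight. Run in parallel with the 7-day infection assay. […] Read out by MTT as percent viability.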
(In general: Tetrazolium dyes change colour on reduction, which living cells bring about.)

Data set [7] is described as follows: Cytotoxicity against mouse J774A1 cells assessed as cell viability at 0.1 ug/ml after 7 days by MTT assay relative to control. The format is cell-based, J774.A1. As to conditions: read-out: Activity. The gist of the method:
as §2

A short description of data set [8]: Cytotoxicity against mouse J774A1 cells assessed as cell viability at 0.01 ug/ml after 7 days by MTT assay relative to control. As to conditions: read-out: Activity. It counts as cell-based, J774.A1. The gist of the method:
as §2

Data set [9] has as its system Mycobacterium tuberculosis. Kind of data set: Antimycobacterial activity against Mycobacterium tuberculosis H37Rv SRI 1345 infected in mouse J774A1 cells assessed as reduction in bacterial growth at 1 ug/ml after 7 days relative to control. The format is functional, J774.A1. The gist of the method:
(§3)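 Murine J774 macrophages grown in RPMI 1640 with L-glutamine and FBS at 37 °C, 5% CO2. Plated at 2.0 × 10^5 in 10% FBS, switched to 1% FBS next day. Infected 24 h later at MOI 5 for 4 h, washed, then drug added. At 0 and 7 days, cells lysed with SDS, DNase-treated and plated on 7H10 agar for CFU. Duplicates; read-out is log reduction from day 0 to day 7.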

The test system of data set [10] is Mycobacterium tuberculosis. Put plainly: Antimycobacterial activity against Mycobacterium tuberculosis H37Rv SRI 1345 infected in mouse J774A1 cells assessed as reduction in bacterial growth at 0.1 ug/ml after 7 days relative to control. It counts as functional, J774.A1. The gist of the method:
as §3

For data set [11], the system named is Mycobacterium tuberculosis. Kind of data set: Antimycobacterial activity against Mycobacterium tuberculosis H37Rv SRI 1345 infected in mouse J774A1 cells assessed as reduction in bacterial growth at 0.01 ug/ml after 7 days relative to control. The format is functional, J774.A1. The gist of the method: as §3
For data set [12], the system named is Mycobacterium tuberculosis. Kind of data set: Antimycobacterial activity against Mycobacterium tuberculosis H37Rv SRI 1345 incubated for 7 days under anaerobic condition measured after 7 days of recovery under gaseous condition by low oxygen recovery assay. The format is functional.
In data set [13] the test system is Mycobacterium tuberculosis. Put plainly: […] activity against Mycobacterium tuberculosis H37Rv SRI 1345 after 16 to 21 days. The format is functional. The note with it: read-out: MBC99.9. The gist of the method:
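MBC, done after MIC testing in H37Rv SRI 1345: diluted aliquots from wells without macroscopic growth are plated on Middlebrook 7H10 agar and incubated 16–21 days at 37 °C. CFUs are counted. MBC is the lowest concentration giving 99.9% kill; rejection value is ≥40 colonies.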

In data set [14] the test system is Mycobacterium tuberculosis. Put plainly: Antimycobacterial activity against Mycobacterium tuberculosis H37Rv SRI 1345 at MIC after 7 days by broth microdilution assay relative to control. The format is functional. On the technique in general: In broth dilution the organism is exposed to a series of concentrations in liquid medium.
In data set [15] the test system is Mycobacterium tuberculosis. Kind of data set: Antimycobacterial activity against Mycobacterium tuberculosis H37Rv SRI 1345 after 7 days by broth microdilution assay. It counts as functional. The note with it: H37Rv SRI 1345, 168 h.
Data set [16] deals with Mycobacterium tuberculosis. Kind of data set: Antimycobacterial activity against Mycobacterium tuberculosis H37Rv ATCC 27294 at 0.02 ug/ml after 7 days by microplate Alamar blue assay relative to control. It counts as functional. As to conditions: H37Rv ATCC 27294, 168 h. Summed up:
as §1

Data set [17] has as its system Mycobacterium tuberculosis. Kind of data set: Antimycobacterial activity against Mycobacterium tuberculosis H37Rv ATCC 27294 at 1.56 ug/ml after 7 days by microplate Alamar blue assay relative to control. The format is functional. The note with it: H37Rv ATCC 27294, 168 h. The gist of the method: as §1
In data set [18] the test system is Mycobacterium tuberculosis. Put plainly: Antimycobacterial activity against Mycobacterium tuberculosis H37Rv ATCC 27294 at 12.5 ug/ml after 7 days by microplate Alamar blue assay relative to control. The format is functional. The note with it: H37Rv ATCC 27294, 168 h. The gist of the method:
as §1

Data set [19] has as its system Mycobacterium tuberculosis. Put plainly: Antimycobacterial activity against Mycobacterium tuberculosis H37Rv ATCC 27294 at 50 ug/ml after 7 days by microplate Alamar blue assay relative to control. The format is functional. As to conditions: H37Rv ATCC 27294, 168 h. The gist of the method: as §1
For data set [20], the system named is Mycobacterium tuberculosis. Put plainly: Antimycobacterial activity against Mycobacterium tuberculosis H37Rv ATCC 27294 at 100 ug/ml after 7 days by microplate Alamar blue assay relative to control. It counts as functional. The note with it: H37Rv ATCC 27294, 168 h. Summed up: as §1
In data set [21] the test system is Mycobacterium tuberculosis. Put plainly: Antimycobacterial activity against Mycobacterium tuberculosis H37Rv ATCC 27294 at 25 ug/ml after 7 days by microplate Alamar blue assay relative to control. The format is functional. As to conditions: H37Rv ATCC 27294, 168 h. The gist of the method:
as §1

In data set [22] the test system is Mycobacterium tuberculosis. Put plainly: Antimycobacterial activity against Mycobacterium tuberculosis H37Rv ATCC 27294 at 0.79 ug/ml after 7 days by microplate Alamar blue assay relative to control. It counts as functional. As to conditions: H37Rv ATCC 27294, 168 h. Summed up:
as §1

As for `NNC(=O)c1ccncc1` [ISONIAZID], the MIC90 (in general, an inhibitory concentration at the 90% level, which refers to growth in some studies and to a panel of isolates in others) in data set [1] came to 0.31 µM (≈ 0.0425 µg/mL). For the same compound, in data set [2], 0.18 µg/mL (≈ 1.31 µM) corresponded to half-maximal inhibition (IC50) and the IC90 – broadly, the concentration at which the effect reaches the 90% level – came to 0.29 µg/mL (≈ 2.11 µM). Further, the inhibition (in general, the drop in the measured response relative to a control, in per cent) at 0.31 µg/mL in [3] came out at 92.9%. Further, the inhibition at 0.63 µg/mL in data set [4] came out at 93.9%. The “inhibition (INH)” value in data set [5] is given as 94%.
With `CO[C@H]1/C=C/O[C@@]2(C)Oc3c(C)c(O)c4c(O)c(c(/C=N/N5CCN(C)CC5)c(O)c4c3C2=O)NC(=O)/C(C)=C\C=C\[C@H](C)[C@H](O)[C@@H](C)[C@@H](O)[C@@H](C)[C@H](OC(C)=O)[C@@H]1C` [RIFAMPIN], the viability at 168 h, 1 ug/ml in [6] was found to be 85%. For the same compound, the viability at 168 h, 0.1 ug/ml in data set [7] is 93%. Also, the viability at 168 h, 0.01 ug/ml in data set [8] is 94%. The results for the “fold change (FC)” value in data set [9], in data set [10] and in [11] were 1.49, 0.81 and 0.98, respectively. For the same compound, in data set [12], the INH was determined as 0.13 µg/mL. The MBC in [13] was found to be 1.56 µg/mL (≈ 1.9 µM). The “inhibition (INH)” value in [14] stood at 63%. Further, inhibition of growth in data set [15] (MIC) required 0.049 µg/mL (≈ 0.0595 µM). Further, the MIC90 in data set [1] came out at 0.04 µM (≈ 0.0329 µg/mL). Moreover, inhibition in data set [2] was half-maximal at 0.02 µg/mL (≈ 0.0243 µM) (IC50). For the same compound, in data set [2], the 90% effect concentration (IC90) was 0.02 µg/mL (≈ 0.0243 µM). For the same compound, the inhibition at 0.02 µg/mL in data set [16] stood at 61.2%.
For `CCOC(=O)c1cc(C(=O)c2ccccc2)n2ccc(-c3ccn4c(C(=O)c5ccc(OC)cc5)cc(C(=O)OC)c4c3)cc12`, in [1], the MIC90 is over 100 µM. Also, in [2], the IC50 (in general, the concentration needed to halve the response being measured) is over 100 µg/mL and the IC90 is over 100 µg/mL. Moreover, the inhibition at 1.56 µg/mL in data set [17] is -2%. The inhibition at 12.5 µg/mL in data set [18] was 0.8%. In data set [19], the inhibition at 50 µg/mL stood at 5.3%. The inhibition at 100 µg/mL in data set [20] was -4.5%.
The compound `N[C@@H]1CONC1=O` [CYCLOSERINE] registered an MIC90 in [1] of 25 µM (≈ 2.55 µg/mL). In [2], this compound gave an IC50 of 12.5 µg/mL (≈ 122 µM) and a 90% effect concentration (IC90) of 13.5 µg/mL (≈ 132 µM). Moreover, the inhibition at 12.5 µg/mL in data set [18] was 51%. The inhibition at 25 µg/mL in data set [21] was 93.9%. In data set [19], the inhibition at 50 µg/mL was 96.3%. The inhibition at 100 µg/mL in [20] was 97.7%.
With `CCOC(=O)c1cc(C#N)n2ccc(-c3ccncc3)cc12`, in [1], the MIC90 is over 100 µM. In data set [2], this compound registered an IC50 of 33.4 µg/mL (≈ 114 µM) and an IC90 of 59.5 µg/mL (≈ 204 µM). For the same compound, in data set [18], the inhibition at 12.5 µg/mL turned out to be 15.3%. For the same compound, the inhibition at 25 µg/mL in [21] came to 21.5%. Also, the inhibition at 50 µg/mL in [19] came out at 84.9%. Moreover, the inhibition at 100 µg/mL in data set [20] came to 97.2%. Also, the inhibition at 0.79 µg/mL in data set [22] amounted to 8.6%.

The values are drawn from ChEMBL document CHEMBL3120161, “Antimycobacterial activity of nitrogen heterocycles derivatives: bipyridine derivatives. Part III” (Eur J Med Chem, 2014).
